# From ChEMBL document CHEMBL3774372, “Design, physico-chemical properties and biological evaluation of some new N-[(phenoxy)alkyl]- and N-{2-[2-(phenoxy)ethoxy]ethyl}aminoalkanols as anticonvulsant agents” (Bioorg Med Chem, 2016)
# Active and inactive are the calls of the source. The rule behind the calls is not given here.
# Experiments:
# [1] = system: Rattus norvegicus; assay: Anticonvulsant activity in rat assessed as protection against maximal electric shock-induced seizures at 30 mg/kg, po measured after 0.5 hrs; type: functional, organism-based
# In short: (§1)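 Rats dosed ip or orally as 0.5% methylcellulose suspension; maximal electroshock at listed time. Protection = abolition of hindlimb tonic extension; 4 rats per group, scored protected/tested.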
# [2] = system: Rattus norvegicus; assay: Anticonvulsant activity in rat assessed as protection against maximal electric shock-induced seizures at 30 mg/kg, po measured after 1 hr; type: functional, organism-based; in short: as §1
# [3] = system: Mus musculus; assay: Anticonvulsant activity in mouse assessed as protection against maximal electric shock-induced seizures at 100 mg/kg, ip measured after […]; type: functional, organism-based
# [4] = system: Mus musculus; assay: Anticonvulsant activity in mouse assessed as protection against 6 Hz psychomotor seizure at 100 mg/kg, ip after 2 hrs; type: functional, organism-based
# In short: (§2)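 Suspension in 0.5% methylcellulose given ip to mice; corneal stimulation with 0.2 ms monopolar rectangular pulses at 6 Hz for 3 s from a constant current device, mice restrained then released to observation cage. Protected if normal exploratory behaviour resumed within 10 s of stimulation. Scored as protected/tested, 4 mice per group.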
# [5] = system: Mus musculus; assay: Neurotoxicity in mouse at 100 mg/kg, ip after 2 hrs by rotarod test; type: toxicity, organism-based; conditions: in vivo
# In short: (§3)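 Mice were dosed ip with compound suspended in 0.5% methylcellulose. Rotarod: a 1 in. knurled rod turning at 6 rpm. Neurotoxicity was scored as failure to stay on the rod for at least 1 min in each of three trials. Results are given as the number of animals affected out of the number tested.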
# [6] = system: Rattus norvegicus; assay: Anticonvulsant activity in rat assessed as protection against maximal electric shock-induced seizures at 30 mg/kg, po measured after 2 hrs; type: functional, organism-based; in short: as §1
# [7] = system: Rattus norvegicus; assay: Anticonvulsant activity in rat assessed as protection against maximal electric shock-induced seizures at 30 mg/kg, po measured after 4 hrs; type: functional, organism-based; in short: as §1
# [8] = system: Rattus norvegicus; assay: Neurotoxicity in rat at 30 mg/kg, ip after […] by rotarod test; type: toxicity, organism-based; conditions: in vivo
# [9] = system: Rattus norvegicus; assay: Neurotoxicity in rat at 30 mg/kg, ip after 0.5 hrs by rotarod test; type: toxicity, organism-based; conditions: in vivo
# [10] = system: Rattus norvegicus; assay: Neurotoxicity in rat at 30 mg/kg, ip after 1 hr by rotarod test; type: toxicity, organism-based; conditions: in vivo
# [11] = system: Rattus norvegicus; assay: Neurotoxicity in rat at 30 mg/kg, ip after 2 hrs by rotarod test; type: toxicity, organism-based; conditions: in vivo
# [12] = system: Rattus norvegicus; assay: Neurotoxicity in rat at 30 mg/kg, ip after 4 hrs by rotarod test; type: toxicity, organism-based; conditions: in vivo
# [13] = system: Rattus norvegicus; assay: Neurotoxicity in rat at 30 mg/kg, po after […] by rotarod test; type: toxicity, organism-based; conditions: in vivo
# [14] = system: Rattus norvegicus; assay: Neurotoxicity in rat at 30 mg/kg, po after 0.5 hrs by rotarod test; type: toxicity, organism-based; conditions: in vivo
# [15] = system: Rattus norvegicus; assay: Neurotoxicity in rat at 30 mg/kg, po after 1 hr by rotarod test; type: toxicity, organism-based; conditions: in vivo
# [16] = system: Rattus norvegicus; assay: Neurotoxicity in rat at 30 mg/kg, po after 2 hrs by rotarod test; type: toxicity, organism-based; conditions: in vivo
# [17] = system: Rattus norvegicus; assay: Neurotoxicity in rat at 30 mg/kg, po after 4 hrs by rotarod test; type: toxicity, organism-based; conditions: in vivo
# [18] = system: Mus musculus; assay: Anticonvulsant activity in mouse assessed as protection against 6 Hz psychomotor seizure at 100 mg/kg, ip after 4 hrs; type: functional, organism-based; in short: as §2
# [19] = system: Mus musculus; assay: Anticonvulsant activity in mouse assessed as protection against maximal electric shock-induced seizures at 30 mg/kg, ip measured after 1 hr; type: functional, organism-based
# In short: (§4)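 Mice dosed ip with suspension in 0.5% methylcellulose; maximal electroshock applied at the listed time after dosing. Protection = abolition of hindlimb tonic extension component of seizure; reported as animals protected/animals tested.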
# [20] = system: Mus musculus; assay: Anticonvulsant activity in mouse assessed as protection against maximal electric shock-induced seizures at 30 mg/kg, ip measured after 4 hrs; type: functional, organism-based; in short: as §4
# [21] = system: Mus musculus; assay: Anticonvulsant activity in mouse assessed as protection against maximal electric shock-induced seizures at 100 mg/kg, ip measured after 0.5 hrs; type: functional, organism-based; in short: as §4
# [22] = system: Mus musculus; assay: Anticonvulsant activity in mouse assessed as protection against maximal electric shock-induced seizures at 100 mg/kg, ip measured after 1 hr; type: functional, organism-based; in short: as §4
# [23] = system: Mus musculus; assay: Anticonvulsant activity in mouse assessed as protection against maximal electric shock-induced seizures at 100 mg/kg, ip measured after 4 hrs; type: functional, organism-based; in short: as §4
# [24] = system: Mus musculus; assay: Neurotoxicity in mouse at 30 mg/kg, ip after […] by rotarod test; type: toxicity, organism-based; conditions: in vivo
# [25] = system: Mus musculus; assay: Neurotoxicity in mouse at 30 mg/kg, ip after 0.5 hrs by rotarod test; type: toxicity, organism-based; conditions: in vivo; in short: as §3
# [26] = system: Mus musculus; assay: Neurotoxicity in mouse at 30 mg/kg, ip after 1 hr by rotarod test; type: toxicity, organism-based; conditions: in vivo
# [27] = system: Mus musculus; assay: Neurotoxicity in mouse at 30 mg/kg, ip after 4 hrs by rotarod test; type: toxicity, organism-based; conditions: in vivo; in short: as §3
# [28] = system: Mus musculus; assay: Neurotoxicity in mouse at 100 mg/kg, ip after 1 hr by rotarod test; type: toxicity, organism-based; conditions: in vivo; in short: as §3
# [29] = system: Mus musculus; assay: Neurotoxicity in mouse at 100 mg/kg, ip after 4 hrs by rotarod test; type: toxicity, organism-based; conditions: in vivo; in short: as §3
# [30] = system: Rattus norvegicus; assay: Anticonvulsant activity in rat assessed as protection against maximal electric shock-induced seizures at 30 mg/kg, ip measured after 1 hr; type: functional, organism-based; in short: as §1
# [31] = system: Rattus norvegicus; assay: Anticonvulsant activity in rat assessed as protection against maximal electric shock-induced seizures at 30 mg/kg, ip measured after 4 hrs; type: functional, organism-based; in short: as §1
# [32] = system: Rattus norvegicus; assay: Anticonvulsant activity in rat assessed as protection against maximal electric shock-induced seizures at 30 mg/kg, po measured after […]; type: functional, organism-based
smiles,measurement,setting,value
Cc1cccc(OCCCN2CCCC(O)C2)c1C (configuration not stated),Activity,[1],inactive
same,Activity,[2],inactive
same,Activity,[3],Active
same,Activity,[4],inactive
same,Activity,[5],Non-toxic
same,Activity,[6],inactive
same,Activity,[7],inactive
same,Activity,[8],Non-toxic
same,Activity,[9],Non-toxic
same,Activity,[10],Non-toxic
same,Activity,[11],Non-toxic
same,Activity,[12],Non-toxic
same,Activity,[13],Non-toxic
same,Activity,[14],Non-toxic
same,Activity,[15],Non-toxic
same,Activity,[16],Non-toxic
same,Activity,[17],Non-toxic
same,Activity,[18],inactive
same,Activity,[19],inactive
same,Activity,[20],inactive
same,Activity,[21],Active
same,Activity,[22],Active
same,Activity,[23],inactive
same,Activity,[24],Non-toxic
same,Activity,[25],Non-toxic
same,Activity,[26],Non-toxic
same,Activity,[27],Non-toxic
same,Activity,[28],Non-toxic
same,Activity,[29],Non-toxic
same,Activity,[30],inactive
same,Activity,[31],inactive
same,Activity,[32],inactive
